We go through nine compounds from ChEMBL document CHEMBL1144077, “Cytotoxic lignans of Justicia ciliata” (J Nat Prod, 1999).

In brackets after ≈: the same amount, converted by molar mass. Activity calls are given as the source filed them. No cut-off for these calls is given here. Starred links: 1 amine or outer side, 2 acyl side, 3 side chain; linkers in the order of their positions; H or OH if unused. Positions of bridges follow the written chain, without caps; N, C: chain ends. Non-standard residues stand in square brackets, D forms with d. Residues, ends and D or L forms follow the SMILES beside them. Chains are numbered I, II in the order given. Actinocin(1to9) = Cc1c2oc3c(C)ccc(C(=O)[*:2])c3nc-2c(C(=O)[*:1])c(N)c1=O; NMeV = CN[C@H](C(=O)O)C(C)C; Sar = CNCC(=O)O

The subject of one data set is T-24. Put plainly: Cytotoxicity against human T24 cells after 6 days by MTT assay. Format: functional. The note with it: for EC50: T-24, 144 h, read-out: ED50 (the source's name). Summed up:
(§1)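 Human lines kept in DMEM with 10% FBS, 2 mM glutamine, penicillin/streptomycin. 1-3 × 10^3 cells/100 µL seeded, 6 h attachment, then medium replaced with fresh medium (plus 10 mM HEPES pH 7.3) holding a range of drug concentrations. Exposure 6 days, 37 °C, CO2. MTT (1 mg/mL stock, 10 µL) for 4 h, DMSO solubilization, absorbance 550 nm. ED50 in µg/mL.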
Background: Tetrazolium dyes change colour on reduction, which living cells bring about.

In the next data set the test system is SiHa. Put plainly: Cytotoxicity against human SiHa cells after 6 days by MTT assay. Format: functional. The note with it: for EC50: Homo sapiens, SiHa, 144 h, read-out: ED50 (the source's name). Summed up:
as §1

A further data set deals with Ca-Ski. Put plainly: Cytotoxicity against human CaSki cells after 6 days by MTT assay. As to conditions: for EC50: 144 h, read-out: ED50 (the source's name). The data set is classed as functional. In a few lines: as §1
Another data set concerns HT-3. The experiment in a line: Cytotoxicity against human HT-3 cells after 6 days by MTT assay. Format: functional. As to conditions: for EC50: Homo sapiens, HT-3, 144 h, read-out: ED50 (the source's name). Summed up:
as §1

Data set [1] can be described thus: (§2) Cytotoxicity against human PLC/PRF/5 cells after 6 days by MTT assay. Format: functional. The note with it: PLC-PRF-5, 144 h, read-out: ED50 (the source's name). In a few lines:
as §1

The nature of data set [2]: Cytotoxicity against mouse NIH/3T3-212 cells after 6 days by MTT assay. As to conditions: for CC50 at 144 h: NIH/3T3-212 cells, read-out: ED50; for Activity: 144 h. Format: cell-based. Summed up: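 212 cells (NIH/3T3 carrying inducible Ha-ras) kept in alpha-MEM with 10% calf serum and antibiotics. 1-3 × 10^3 cells/100 µL seeded, 6 h attachment, then fresh HEPES-supplemented (10 mM, pH 7.3) medium with graded drug concentrations for 6 days at 37 °C. MTT 4 h, DMSO dissolution, read at 550 nm. ED50 in µg/mL.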

A further data set relates to PLC-PRF-5. Described as §2. Format: functional. In a few lines: as §1

In the case of `COc1cc(-c2c3c(c(OC)c4cc(OC)c(OC)cc24)COC3=O)ccc1O` [CILINAPHTHALIDE A], the EC50 amounted to 1.3 µg/mL (≈ 3.28 µM) in the data set on T-24; 6.4 µg/mL (≈ 16.1 µM) in the data set with SiHa; 3 µg/mL (≈ 7.57 µM) in the data set on Ca-Ski; 0.3 µg/mL (≈ 0.757 µM) in the data set with HT-3; 12 µg/mL (≈ 30.3 µM) in data set [1]. In data set [2], the CC50 at 144 h is over 8 µg/mL.
Take `COc1cc2c(OC)c3c(c(-c4ccc5c(c4)OCO5)c2cc1OC)C(=O)OC3` [JUSTICIDIN A]: the EC50 is 0.002 µg/mL (≈ 0.00507 µM) in the data set with T-24; 0.0074 µg/mL (≈ 0.0188 µM) with SiHa; 0.003 µg/mL (≈ 0.00761 µM) in the data set on Ca-Ski; 0.0018 µg/mL (≈ 0.00456 µM) in the data set with HT-3; 0.0022 µg/mL (≈ 0.00558 µM) in data set [1]. Moreover, the CC50 at 144 h in data set [2] amounted to 0.0227 µg/mL (≈ 0.0576 µM).
With `COC(=O)C(Cc1ccc2c(c1)OCO2)C(Cc1ccc2c(c1)OCO2)C(=O)OC` (stereo not drawn), the outcome in the data set on T-24, with SiHa, in the data set with Ca-Ski, in the data set on HT-3 and in the data set on PLC-PRF-5 was inactive. For the same compound, in data set [2], the Activity result is listed as “Not Active”.
As to `Cc1c2oc3c(C)ccc(C(=O)N[C@@H]4C(=O)N[C@H](C(C)C)C(=O)N5CCC[C@H]5C(=O)N(C)CC(=O)N(C)[C@@H](C(C)C)C(=O)O[C@@H]4C)c3nc-2c(C(=O)N[C@@H]2C(=O)N[C@H](C(C)C)C(=O)N3CCC[C@H]3C(=O)N(C)CC(=O)N(C)[C@@H](C(C)C)C(=O)O[C@@H]2C)c(N)c1=O` [DACTINOMYCIN] (I: T[dV]P[Sar][NMeV] / II: T[dV]P[Sar][NMeV]; ester I:1-I:C, II:1-II:C; linker I:N-II:N via Actinocin(1to9)), the EC50 with T-24 stood at 0.0015 µg/mL (≈ 0.00119 µM); in the data set with Ca-Ski it was 0.0019 µg/mL (≈ 0.00151 µM); in data set [1] it was 0.0014 µg/mL (≈ 0.00112 µM). In addition, the results for the ED50 in the data set with SiHa and with HT-3 were 8.1 ×10⁻⁴ ug/ml and 5.6 ×10⁻⁴ ug/ml, respectively.
Regarding `COc1cc2c(OC)c3c(c(-c4ccc5c(c4)OCO5)c2cc1OC)COC3=O` [NEOJUSTICIN B], the result in the data set on T-24, with SiHa, in the data set with Ca-Ski, in the data set on HT-3 and in the data set on PLC-PRF-5 was inactive. In addition, the Activity result in data set [2] is listed as “Not Active”.
In the case of `COc1ccc(-c2c3c(c(OC)c4cc5c(cc24)OCO5)COC3=O)cc1OC` [CHINENSINAPHTHOL METHYL ETHER], the outcome in the data set on T-24, with SiHa, with Ca-Ski, in the data set with HT-3 and in the data set with PLC-PRF-5 was inactive. The Activity entry in data set [2] was “Not Active”.
Take `COc1c2c(c(-c3ccc4c(c3)OCO4)c3cc4c(cc13)OCO4)C(=O)OC2` [TAIWANIN E METHYL ETHER]: the EC50 with T-24 is 5 µg/mL (≈ 13.2 µM); with SiHa it was 6.1 µg/mL (≈ 16.1 µM); in the data set with Ca-Ski, over 8 µg/mL; in the data set on HT-3, 2.6 µg/mL (≈ 6.87 µM); in data set [1], 6.8 µg/mL (≈ 18 µM). The CC50 at 144 h in data set [2] was over 8 µg/mL.
Consider `COc1ccc(-c2c3c(c(O)c4cc5c(cc24)OCO5)COC3=O)cc1OC`, for which the outcome in the data set on T-24, in the data set on SiHa, in the data set on Ca-Ski, in the data set on HT-3 and in the data set with PLC-PRF-5 was inactive. Also, in data set [2], the Activity entry is “Not Active”.
As for `COc1ccc(-c2c3c(c(OC)c4cc(OC)c(OC)cc24)COC3=O)cc1OC` [CILINAPHTHALIDE B], the result with T-24, with SiHa, in the data set with Ca-Ski, in the data set on HT-3 and in the data set on PLC-PRF-5 was inactive. Also, the Activity result in data set [2] was “Not Active”.
